This note sets out measurements from paper PMC11256359 (Biochemistry, 2024).

Positions count from the first letter of the chain named. pKd: −log10 of the molar value.

Common to all, as to type: binding
Experiment [1] concerns the target T1, hOTC (human ornithine transcarbamylase) (Homo sapiens, UniProt P00480, D263A).
T1 sequence (P00480 33-354 D263A): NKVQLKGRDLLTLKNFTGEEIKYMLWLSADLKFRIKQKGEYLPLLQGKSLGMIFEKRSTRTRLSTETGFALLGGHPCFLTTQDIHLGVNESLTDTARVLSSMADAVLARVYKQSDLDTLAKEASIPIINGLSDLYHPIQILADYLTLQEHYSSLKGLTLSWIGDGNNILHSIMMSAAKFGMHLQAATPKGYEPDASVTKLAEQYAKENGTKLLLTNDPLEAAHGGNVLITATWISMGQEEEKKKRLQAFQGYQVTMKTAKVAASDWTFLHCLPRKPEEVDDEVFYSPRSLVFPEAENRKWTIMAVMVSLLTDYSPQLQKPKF
Briefly: microscale thermophoresis, label-free. In a few lines:
(§1)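 His-tagged human OTC (WT or variants) expressed in BL21(DE3) Tuner cells with pGro7 chaperones and purified by one-step nickel chromatography. Ligand: substrate CP, serially diluted. Protein was diluted to 500 nM in 50 mM HEPES, 150 mM NaCl, 0.05% Tween, 2 mM EDTA, then mixed with CP to 250 nM final. Incubated ≥5 min at room temperature. Kd was measured by label-free MST on intrinsic tryptophan fluorescence.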
For orientation: MST reads how a fluorescent partner responds to local heating, with and without ligand.

For experiment [2], the target named is T2, hOTC (human ornithine transcarbamylase) (Homo sapiens, UniProt P00480, C303A).
T2 sequence (P00480 33-354 C303A): T1 sequence (P00480 33-354 D263A) with A231D, C271A
Description: microscale thermophoresis, label-free. In a few lines:
as §1

For experiment [3], the target named is T3, hOTC (human ornithine transcarbamylase) (Homo sapiens, UniProt P00480, H302L).
T3 sequence (P00480 33-354 H302L): T1 sequence (P00480 33-354 D263A) with A231D, H270L
Description: microscale thermophoresis, label-free. In a few lines:
as §1

Experiment [4] deals with T4, hOTC (human ornithine transcarbamylase) (Homo sapiens, UniProt P00480, H107N).
T4 sequence (P00480 33-354 H107N): T1 sequence (P00480 33-354 D263A) with H75N, A231D
Briefly: microscale thermophoresis, label-free. In a few lines: as §1

The target of experiment [5] is T5, hOTC (human ornithine transcarbamylase) (Homo sapiens, UniProt P00480, D263N).
T5 sequence (P00480 33-354 D263N): T1 sequence (P00480 33-354 D263A) with A231N
Description: microscale thermophoresis, label-free. In a few lines: as §1

Experiment [6] has as its target T6, hOTC (human ornithine transcarbamylase) (Homo sapiens, UniProt P00480).
T6 sequence (P00480 33-354): T1 sequence (P00480 33-354 D263A) with A231D
Description: microscale thermophoresis, label-free.

Experiment [7] deals with T6, hOTC (human ornithine transcarbamylase). Briefly: thermal shift assay. To be noted: 10 mM L-norvaline with carbamoyl phosphate present; 4 µM enzyme; storage buffer.

As usually defined, the pKd is −log10 of the Kd, conventionally taken in molar units. A low value points to a high Kd. `NC(=O)OP(=O)(O)O` [CP, carbamoyl phosphate]: the negative logarithm of the Kd (pKd) in experiment [1] was 6.37; in experiment [2], 6.72; in experiment [3], 3.96; in experiment [4] it was 4.60; in experiment [5], 6.49; in experiment [6], 6.64.

As to `CCC[C@H](N)C(=O)O` [NVA, L-norvaline], the “Tm increase relative to CP alone” value in experiment [7] came out at 2 °C.
